Experimental data from ChEMBL document CHEMBL3046615, “Isolation of nematicidal compounds from Tagetes patula L. yellow flowers: structure-activity relationship studies against cyst nematode Heterodera zeae infective stage larvae” (2011).
Active and inactive are the calls of the source. The rule behind the calls is not given here.

Legend:
[1] = test system: Heterodera zeae; assay: Nematicidal activity against Heterodera zeae infective stage larvae assessed as nematode mortality at 1% under dark conditions measured 24 hr post dose by stereoscopic microscopy; type: functional
Outline: (§1)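 Freshly hatched H. zeae second-stage juveniles, 100 per Petri plate, three replicates. Samples in MeOH, DMSO or water were tested in glass cavity blocks; petroleum ether samples were dried onto the block and larvae transferred on agar pieces. Percentages are dilutions of 30 mg/mL stocks (extracts/fractions) or 1 mg/mL stocks (pure compounds). Incubated at 28 ± 2 °C in light or dark box; mortality averaged over three replicates.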

[2] = test system: Heterodera zeae; assay: Nematicidal activity against Heterodera zeae infective stage larvae assessed as nematode mortality at 2% under dark conditions measured 24 hr post dose by stereoscopic microscopy; type: functional; outline: as §1
[3] = test system: Heterodera zeae; assay: Nematicidal activity against Heterodera zeae infective stage larvae assessed as nematode mortality at 5% under dark conditions measured 24 hr post dose by stereoscopic microscopy; type: functional; outline: as §1
[4] = test system: Heterodera zeae; assay: Nematicidal activity against Heterodera zeae infective stage larvae assessed as nematode mortality at 0.125% under light conditions measured 48 hr post dose by stereoscopic microscopy; type: functional; outline: as §1
[5] = test system: Heterodera zeae; assay: Nematicidal activity against Heterodera zeae infective stage larvae assessed as nematode mortality at 0.25% under light conditions measured 48 hr post dose by stereoscopic microscopy; type: functional; outline: as §1
[6] = test system: Heterodera zeae; assay: Nematicidal activity against Heterodera zeae infective stage larvae assessed as nematode mortality at 0.125% under light conditions measured 24 hr post dose by stereoscopic microscopy; type: functional; outline: as §1
[7] = test system: Heterodera zeae; assay: Nematicidal activity against Heterodera zeae infective stage larvae assessed as nematode mortality at 0.25% under light conditions measured 24 hr post dose by stereoscopic microscopy; type: functional; outline: as §1
[8] = test system: Heterodera zeae; assay: Nematicidal activity against Heterodera zeae infective stage larvae assessed as nematode mortality at 0.5% under light conditions measured 24 hr post dose by stereoscopic microscopy; type: functional; outline: as §1
[9] = test system: Heterodera zeae; assay: Nematicidal activity against Heterodera zeae infective stage larvae assessed as nematode mortality at 1% under light conditions measured 24 hr post dose by stereoscopic microscopy; type: functional; outline: as §1
[10] = test system: Heterodera zeae; assay: Nematicidal activity against Heterodera zeae infective stage larvae assessed as nematode mortality at 2% under light conditions measured 24 hr post dose by stereoscopic microscopy; type: functional; outline: as §1
[11] = test system: Heterodera zeae; assay: Nematicidal activity against Heterodera zeae infective stage larvae assessed as nematode mortality at 5% under light conditions measured 24 hr post dose by stereoscopic microscopy; type: functional; outline: as §1
[12] = test system: Heterodera zeae; assay: Nematicidal activity against Heterodera zeae infective stage larvae assessed as nematode mortality at 0.125% under dark conditions measured 5 to 60 min post dose by stereoscopic microscopy; type: functional, organism-based
Outline: (§2)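 H. zeae freshly hatched second-stage juveniles, 100 per plate, three replicates, at 28 ± 2 °C under light or in a dark box. Dilutions are % of a stock: 30 mg/mL for extracts/fractions, 1 mg/mL for pure compounds. Methanol-, DMSO- or water-soluble samples were tested in glass cavity blocks. Petroleum ether-soluble samples were air-dried in the block and covered with agar pieces bearing cultured larvae. Mortality was followed over 5–60 min; each value is the mean of three experiments.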

[13] = test system: Heterodera zeae; assay: Nematicidal activity against Heterodera zeae infective stage larvae assessed as nematode mortality at 0.25% under dark conditions measured 5 to 60 min post dose by stereoscopic microscopy; type: functional, organism-based; outline: as §2
[14] = test system: Heterodera zeae; assay: Nematicidal activity against Heterodera zeae infective stage larvae assessed as nematode mortality at 0.5% under dark conditions measured 5 to 60 min post dose by stereoscopic microscopy; type: functional, organism-based; outline: as §2
[15] = test system: Heterodera zeae; assay: Nematicidal activity against Heterodera zeae infective stage larvae assessed as nematode mortality at 1% under dark conditions measured 5 to 60 min post dose by stereoscopic microscopy; type: functional, organism-based; outline: as §2
[16] = test system: Heterodera zeae; assay: Nematicidal activity against Heterodera zeae infective stage larvae assessed as nematode mortality at 2% under dark conditions measured 5 to 60 min post dose by stereoscopic microscopy; type: functional, organism-based; outline: as §2
[17] = test system: Heterodera zeae; assay: Nematicidal activity against Heterodera zeae infective stage larvae assessed as nematode mortality at 5% under dark conditions measured 5 to 60 min post dose by stereoscopic microscopy; type: functional, organism-based; outline: as §2
[18] = test system: Heterodera zeae; assay: Nematicidal activity against Heterodera zeae infective stage larvae assessed as nematode mortality at 0.125% under light conditions measured 5 to 60 min post dose by stereoscopic microscopy; type: functional, organism-based; outline: as §2
[19] = test system: Heterodera zeae; assay: Nematicidal activity against Heterodera zeae infective stage larvae assessed as nematode mortality at 0.25% under light conditions measured 5 to 60 min post dose by stereoscopic microscopy; type: functional, organism-based; outline: as §2
[20] = test system: Heterodera zeae; assay: Nematicidal activity against Heterodera zeae infective stage larvae assessed as nematode mortality at 0.5% under light conditions measured 5 to 60 min post dose by stereoscopic microscopy; type: functional, organism-based; outline: as §2
[21] = test system: Heterodera zeae; assay: Nematicidal activity against Heterodera zeae infective stage larvae assessed as nematode mortality at 1% under light conditions measured 5 to 60 min post dose by stereoscopic microscopy; type: functional, organism-based; outline: as §2
[22] = test system: Heterodera zeae; assay: Nematicidal activity against Heterodera zeae infective stage larvae assessed as nematode mortality at 2% under light conditions measured 5 to 60 min post dose by stereoscopic microscopy; type: functional, organism-based; outline: as §2
[23] = test system: Heterodera zeae; assay: Nematicidal activity against Heterodera zeae infective stage larvae assessed as nematode mortality at 5% under light conditions measured 5 to 60 min post dose by stereoscopic microscopy; type: functional, organism-based; outline: as §2
[24] = test system: Heterodera zeae; assay: Nematicidal activity against Heterodera zeae infective stage larvae assessed as nematode mortality at 0.125% under dark conditions measured 48 hr post dose by stereoscopic microscopy; type: functional; outline: as §1
[25] = test system: Heterodera zeae; assay: Nematicidal activity against Heterodera zeae infective stage larvae assessed as nematode mortality at 0.25% under dark conditions measured 48 hr post dose by stereoscopic microscopy; type: functional; outline: as §1
[26] = test system: Heterodera zeae; assay: Nematicidal activity against Heterodera zeae infective stage larvae assessed as nematode mortality at 0.125% under dark conditions measured 24 hr post dose by stereoscopic microscopy; type: functional; outline: as §1
[27] = test system: Heterodera zeae; assay: Nematicidal activity against Heterodera zeae infective stage larvae assessed as nematode mortality at 0.25% under dark conditions measured 24 hr post dose by stereoscopic microscopy; type: functional; outline: as §1
[28] = test system: Heterodera zeae; assay: Nematicidal activity against Heterodera zeae infective stage larvae assessed as nematode mortality at 0.5% under dark conditions measured 24 hr post dose by stereoscopic microscopy; type: functional; outline: as §1

CNC(=O)Oc1cccc2c1OC(C)(C)C2 [CARBOFURAN]
mortality [1]: 100%
mortality [2]: 100%
mortality [3]: 100%
mortality [4]: 100%
mortality [5]: 100%
mortality [6]: 40%
mortality [7]: 80%
mortality [8]: 100%
mortality [9]: 100%
mortality [10]: 100%
mortality [11]: 100%
Activity [12]: inactive
Activity [13]: inactive
Activity [14]: inactive
Activity [15]: inactive
Activity [16]: inactive
Activity [17]: inactive
Activity [18]: inactive
Activity [19]: inactive
Activity [20]: inactive
Activity [21]: inactive
Activity [22]: inactive
Activity [23]: inactive
mortality [24]: 100%
mortality [25]: 100%
mortality [26]: 60%
mortality [27]: 80%
mortality [28]: 100%
